Laboratory results taken from ChEMBL document CHEMBL4184319, “Fluorescent-Labeled Selective Adenosine A2B Receptor Antagonist Enables Competition Binding Assay by Flow Cytometry” (J Med Chem, 2018).
Active and inactive are the calls of the source. The calls are words filed in the database; no cut-off is given here.

Columns and labels:
[1] = Selectivity ratio of Ki for adenosine A2A receptor in rat brain striatal membranes to Ki for recombinant mouse adenosine A2B receptor expressed in CHO cell membranes; assay type: cell-based
Adenosine receptor A3 = target: T1, Adenosine receptor A3 (Homo sapiens, UniProt P0DMS8); assay: Displacement of [3H]PSB-11 from recombinant human adenosine A3 receptor expressed in CHO cell membranes after 45 mins by liquid scintillation counting method
T1 sequence (P0DMS8 whole entry): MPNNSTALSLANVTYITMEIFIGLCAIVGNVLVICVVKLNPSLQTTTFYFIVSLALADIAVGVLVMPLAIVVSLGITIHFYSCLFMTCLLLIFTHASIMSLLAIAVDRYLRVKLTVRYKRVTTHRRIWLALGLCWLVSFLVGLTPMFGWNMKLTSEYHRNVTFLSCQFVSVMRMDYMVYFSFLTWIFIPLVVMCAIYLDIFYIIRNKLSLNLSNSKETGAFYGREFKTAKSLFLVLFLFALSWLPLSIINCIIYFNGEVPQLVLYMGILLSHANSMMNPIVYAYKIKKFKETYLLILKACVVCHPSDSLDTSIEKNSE
In short: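 Human A3-CHO membranes incubated with [³H]PSB-11 (1 nM) for 45 min at rt, after 10-15 min pre-incubation with ADA 0.12 IU/mL. Nonspecific binding defined with 100 µM R-PIA. DMSO 2.5 % final. GF/B filtration, then scintillation counting. Curves used 6-7 concentrations over 3 log units. At least three experiments in duplicate.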

[2] = Selectivity ratio of Ki for recombinant human adenosine A3 receptor expressed in CHO cell membranes to Ki for recombinant rat adenosine A2B receptor expressed in CHO cell membranes; assay type: cell-based
Adenosine receptor A2b [3] = target: T2, Adenosine receptor A2b (Homo sapiens, UniProt P29275); assay: Displacement of [3H]PSB-603 from recombinant human adenosine A2B receptor expressed in CHO cell membranes after 75 mins by liquid scintillation counting method
T2 sequence (P29275 whole entry): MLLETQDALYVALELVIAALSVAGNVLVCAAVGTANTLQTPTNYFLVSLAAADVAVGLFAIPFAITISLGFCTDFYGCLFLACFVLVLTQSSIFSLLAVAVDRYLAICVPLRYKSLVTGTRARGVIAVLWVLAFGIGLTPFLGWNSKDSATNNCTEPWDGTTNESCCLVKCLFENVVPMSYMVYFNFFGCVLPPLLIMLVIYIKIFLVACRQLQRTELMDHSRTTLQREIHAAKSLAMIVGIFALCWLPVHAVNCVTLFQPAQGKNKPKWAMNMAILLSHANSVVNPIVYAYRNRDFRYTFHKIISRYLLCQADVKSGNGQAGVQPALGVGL
In short: (§1)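 [³H]PSB-603 (0.3 nM) used with CHO membranes expressing human, mouse or rat A2BAR, 75 min at rt. Membranes pre-incubated 10-15 min with ADA 0.12 IU/mL. Nonspecific binding defined with 10 µM DPCPX. DMSO 2.5 % final. Filtration on GF/B with ice-cold 50 mM Tris-HCl pH 7.4 containing 0.1 % BSA, then scintillation counting. Curves used 6-7 concentrations over 3 log units. At least three experiments.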

Homo sapiens [4] = species: Homo sapiens; assay: Selectivity ratio of Ki for recombinant human adenosine A3 receptor expressed in CHO cell membranes to Ki for recombinant human adenosine A2B receptor expressed in CHO cell membranes; assay type: cell-based
Homo sapiens [5] = species: Homo sapiens; assay: Selectivity ratio of Ki for recombinant human adenosine A1 receptor expressed in CHO cell membranes to Ki for recombinant human adenosine A2B receptor expressed in CHO cell membranes; assay type: cell-based
Rattus norvegicus = species: Rattus norvegicus; assay: Selectivity ratio of Ki for adenosine A2A receptor in rat brain striatal membranes to Ki for recombinant rat adenosine A2B receptor expressed in CHO cell membranes; assay type: cell-based
Adenosine receptor A2b [6] = target: T3, Adenosine receptor A2b (Rattus norvegicus, UniProt P29276); assay: Displacement of [3H]PSB-603 from recombinant rat adenosine A2B receptor expressed in CHO cell membranes after 75 mins by liquid scintillation counting method
T3 sequence (P29276 whole entry): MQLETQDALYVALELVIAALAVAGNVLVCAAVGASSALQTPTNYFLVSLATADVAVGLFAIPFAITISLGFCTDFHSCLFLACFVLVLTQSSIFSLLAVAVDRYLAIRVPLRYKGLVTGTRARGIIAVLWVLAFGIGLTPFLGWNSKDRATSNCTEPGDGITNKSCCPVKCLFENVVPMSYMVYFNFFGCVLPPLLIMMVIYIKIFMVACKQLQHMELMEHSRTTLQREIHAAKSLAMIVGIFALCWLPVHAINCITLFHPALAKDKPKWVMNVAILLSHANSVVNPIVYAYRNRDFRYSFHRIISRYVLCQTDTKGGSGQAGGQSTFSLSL
In short: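 Membranes pre-incubated 10-15 min with ADA 0.12 IU/mL. DMSO 2.5 % final. Filtration on GF/B with ice-cold 50 mM Tris-HCl pH 7.4 containing 0.1 % BSA, then scintillation counting. Curves used 6-7 concentrations over 3 log units. At least three experiments.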

Adenosine receptor A2b [7] = target: T4, Adenosine receptor A2b (Mus musculus, UniProt Q60614); assay: Displacement of [3H]PSB-603 from recombinant mouse adenosine A2B receptor expressed in CHO cell membranes after 75 mins by liquid scintillation counting method; in short: as §1
T4 sequence (Q60614 whole entry): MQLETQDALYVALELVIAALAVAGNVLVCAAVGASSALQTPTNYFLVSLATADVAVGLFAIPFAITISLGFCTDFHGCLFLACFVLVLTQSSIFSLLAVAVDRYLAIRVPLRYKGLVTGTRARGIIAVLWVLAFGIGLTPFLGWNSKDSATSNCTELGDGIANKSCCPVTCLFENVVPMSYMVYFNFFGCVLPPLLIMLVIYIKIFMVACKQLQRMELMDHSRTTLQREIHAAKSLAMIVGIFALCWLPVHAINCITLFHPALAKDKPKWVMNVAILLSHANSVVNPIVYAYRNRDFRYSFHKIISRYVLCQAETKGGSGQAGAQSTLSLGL

Homo sapiens [8] = species: Homo sapiens; assay: Selectivity ratio of Ki for recombinant human adenosine A2A receptor expressed in HEK cell membranes to Ki for recombinant human adenosine A2B receptor expressed in CHO cell membranes; assay type: cell-based
[9] = Binding affinity to wild type CHO cell membranes at 100 nM after 15 mins by confocal microscopic method; assay type: cell-based, Cricetulus griseus; conditions: chinese hamster, 0.25 h, 0.1 µM
In short: (§2)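 Live CHO cells stably expressing human A2BAR (or wild-type CHO as control) grown on chambered coverslips to about 80 % confluency. Incubated with fluorescent ligand (100 nM) for 15 min at 37°C, alone or after 30 min pre-incubation with PSB-603 (100 nM) or DPCPX (1 µM). Confocal laser scanning imaging with identical settings across conditions. Three similar experiments.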

[10] = Selectivity ratio of Ki for recombinant human adenosine A1 receptor expressed in CHO cell membranes to Ki for recombinant mouse adenosine A2B receptor expressed in CHO cell membranes; assay type: cell-based
[11] = target: T5, Adenosine receptor A2b (Homo sapiens) (UniProt P29275); assay: Binding affinity to recombinant human adenosine A2B receptor expressed in CHO cell membranes at 100 nM after 15 mins in presence of PSB-603 by confocal microscopic method; assay type: cell-based; in short: as §2
T5 sequence (whole entry): T2 sequence (P29275 whole entry)

[12] = Selectivity ratio of Ki for recombinant human adenosine A2A receptor expressed in HEK cell membranes to Ki for recombinant rat adenosine A2B receptor expressed in CHO cell membranes; assay type: cell-based

Ki (Adenosine receptor A3): > 10000 nM | Ki (Adenosine receptor A2b [3]): 1.83 nM | Ki (Adenosine receptor A2b [6]): 0.18 nM | Ki (Adenosine receptor A2b [7]): 1.32 nM | Activity [9]: Not Active | Activity [11]: inactive
SMILES: CCCn1c(=O)[nH]c2nc(-c3ccc(OCC(=O)NCCC4=C5C(C)=CC(C)=[N+]5[B-](F)(F)n5c(C)cc(C)c54)cc3)[nH]c2c1=O
Ratio Ki [1]: > 150 | Ratio Ki [2]: > 1000 | Ratio Ki (Homo sapiens [4]): > 1000 | Ratio Ki (Homo sapiens [5]): > 1000 | Ratio Ki (Rattus norvegicus): > 150 | Ratio Ki (Homo sapiens [8]): > 150 | Ratio Ki [10]: > 1000 | Ratio Ki [12]: > 1000
